Assay results reported in ChEMBL document CHEMBL1955823, “Imidazo[1,2-a]pyrazines as novel PI3K inhibitors” (Bioorg Med Chem Lett, 2012).

Key:
[1] = target: Tyrosine-protein kinase JAK2 (Homo sapiens) (UniProt O60674); test: Inhibition of JAK2 at 5 to 10 uM
[2] = target: Phosphatidylinositol 4,5-bisphosphate 3-kinase catalytic subunit gamma isoform (Homo sapiens, UniProt P48736); test: Inhibition of human PI3K p110gamma; conditions: read-out: Ki(app)
[3] = target: Epidermal growth factor receptor (Homo sapiens) (UniProt P00533); test: Inhibition of EGF-R at 5 to 10 uM
[4] = target: T1, Inhibitor of nuclear factor kappa-B kinase subunit beta (Homo sapiens) (UniProt O14920); test: Inhibition of IKK-beta at 5 to 10 uM
T1 sequence (whole entry): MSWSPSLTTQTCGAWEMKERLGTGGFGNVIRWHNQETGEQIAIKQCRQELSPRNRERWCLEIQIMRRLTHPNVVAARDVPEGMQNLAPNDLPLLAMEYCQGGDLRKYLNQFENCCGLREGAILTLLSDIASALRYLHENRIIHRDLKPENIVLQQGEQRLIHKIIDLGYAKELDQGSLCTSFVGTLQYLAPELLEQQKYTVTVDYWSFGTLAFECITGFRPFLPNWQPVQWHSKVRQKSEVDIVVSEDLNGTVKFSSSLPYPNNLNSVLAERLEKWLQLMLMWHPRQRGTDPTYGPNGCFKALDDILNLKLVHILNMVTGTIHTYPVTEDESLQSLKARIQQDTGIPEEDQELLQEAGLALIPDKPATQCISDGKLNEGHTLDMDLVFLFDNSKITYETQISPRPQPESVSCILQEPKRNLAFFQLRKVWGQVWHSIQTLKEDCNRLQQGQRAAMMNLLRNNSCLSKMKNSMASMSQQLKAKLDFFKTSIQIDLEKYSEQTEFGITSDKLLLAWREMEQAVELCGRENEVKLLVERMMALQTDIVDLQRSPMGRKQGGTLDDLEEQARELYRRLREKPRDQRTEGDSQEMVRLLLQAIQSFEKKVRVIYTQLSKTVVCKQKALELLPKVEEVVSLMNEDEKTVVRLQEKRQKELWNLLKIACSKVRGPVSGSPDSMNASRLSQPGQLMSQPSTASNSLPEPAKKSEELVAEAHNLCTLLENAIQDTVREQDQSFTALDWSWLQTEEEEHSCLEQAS

[5] = target: Serine/threonine-protein kinase PAK 1 (Homo sapiens) (UniProt Q13153); test: Inhibition of PAK1 at 5 to 10 uM
[6] = target: T2, Serine/threonine-protein kinase Sgk1 (Homo sapiens) (UniProt O00141); test: Inhibition of SGK1 at 5 to 10 uM
T2 sequence (whole entry): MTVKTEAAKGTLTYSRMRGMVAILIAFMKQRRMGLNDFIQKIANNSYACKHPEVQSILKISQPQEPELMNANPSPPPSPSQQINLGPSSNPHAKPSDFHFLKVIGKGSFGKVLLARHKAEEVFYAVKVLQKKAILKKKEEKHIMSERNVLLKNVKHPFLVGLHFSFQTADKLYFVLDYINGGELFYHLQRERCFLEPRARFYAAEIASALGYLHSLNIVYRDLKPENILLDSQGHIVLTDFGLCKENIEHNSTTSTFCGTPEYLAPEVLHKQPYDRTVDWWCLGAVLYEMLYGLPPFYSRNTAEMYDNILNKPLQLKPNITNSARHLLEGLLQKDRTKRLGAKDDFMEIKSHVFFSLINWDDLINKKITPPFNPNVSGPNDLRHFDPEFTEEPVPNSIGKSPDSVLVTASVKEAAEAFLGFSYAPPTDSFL

Homo sapiens = species on record: Homo sapiens; test: Selectivity ratio of Kiapp for human PI3K p110alpha/p85alpha to Kiapp for human PI3K p110delta/p85alpha
[7] = target: Mitogen-activated protein kinase 8 (Homo sapiens) (UniProt P45983); test: Inhibition of JNK1 at 5 to 10 uM
[8] = target: PI3-kinase p110-alpha/p85-alpha (Homo sapiens, UniProt P42336); test: Inhibition of PI3K p110alpha/p85alpha; format: protein-complex assay
Method in brief: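 Biochemical kinase assay following the kit manufacturer's protocol with a modified kinase buffer (50 mM HEPES pH 7.5, 3 mM MgCl2, 100 mM NaCl, 1 mM EGTA, 0.04% CHAPS, 2 mM TCEP, 0.01 mg/ml BGG); 10 nM enzyme; ATP 50 µM; values are averages of two independent experiments, each in duplicate.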

CYP2C19 = CYP2C19 (Homo sapiens, UniProt P33261); test: Inhibition of CYP2C19 at 10 uM; format: ADME
Method in brief: (§1)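 CYP isoform panel (1A2, 2C9, 2C19, 2D6, 3A4); percent inhibition recorded at 10 µM test compound; run in duplicate by an outside contractor.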

[9] = Metabolic stability in mouse liver microsomes assessed as compound remaining at 1 uM after 30 mins
[10] = Metabolic stability in human liver microsomes assessed as compound remaining at 1 uM after 30 mins
CYP2C9 = CYP2C9 (Homo sapiens, UniProt P11712); test: Inhibition of CYP2C9 at 10 uM; format: ADME; method in brief: as §1
CYP3A4 = CYP3A4 (Homo sapiens, UniProt P08684); test: Inhibition of CYP3A4 at 10 uM; format: ADME; method in brief: as §1
CYP1A2 = target: T3, CYP1A2 (Homo sapiens, UniProt P05177); test: Inhibition of CYP1A2 at 10 uM; format: ADME; method in brief: as §1
T3 sequence (P05177 whole entry): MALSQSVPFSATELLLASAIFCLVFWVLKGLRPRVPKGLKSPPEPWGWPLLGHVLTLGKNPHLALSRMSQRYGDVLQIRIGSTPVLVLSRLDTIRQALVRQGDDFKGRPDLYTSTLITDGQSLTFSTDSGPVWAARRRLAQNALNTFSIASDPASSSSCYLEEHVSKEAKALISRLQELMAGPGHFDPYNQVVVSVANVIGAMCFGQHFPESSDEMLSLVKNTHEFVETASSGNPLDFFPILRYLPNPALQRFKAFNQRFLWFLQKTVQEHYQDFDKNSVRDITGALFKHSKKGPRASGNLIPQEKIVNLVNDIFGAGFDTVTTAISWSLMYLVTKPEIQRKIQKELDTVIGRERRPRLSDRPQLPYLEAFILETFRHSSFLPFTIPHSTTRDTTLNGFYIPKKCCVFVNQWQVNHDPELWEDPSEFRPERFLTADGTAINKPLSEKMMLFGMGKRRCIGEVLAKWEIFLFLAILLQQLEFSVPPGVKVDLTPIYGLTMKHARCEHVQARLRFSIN

CYP2D6 = CYP2D6 (Homo sapiens, UniProt P10635); test: Inhibition of CYP2D6 at 10 uM; format: ADME; method in brief: as §1
Chain of CYP2D6 (P10635 whole entry): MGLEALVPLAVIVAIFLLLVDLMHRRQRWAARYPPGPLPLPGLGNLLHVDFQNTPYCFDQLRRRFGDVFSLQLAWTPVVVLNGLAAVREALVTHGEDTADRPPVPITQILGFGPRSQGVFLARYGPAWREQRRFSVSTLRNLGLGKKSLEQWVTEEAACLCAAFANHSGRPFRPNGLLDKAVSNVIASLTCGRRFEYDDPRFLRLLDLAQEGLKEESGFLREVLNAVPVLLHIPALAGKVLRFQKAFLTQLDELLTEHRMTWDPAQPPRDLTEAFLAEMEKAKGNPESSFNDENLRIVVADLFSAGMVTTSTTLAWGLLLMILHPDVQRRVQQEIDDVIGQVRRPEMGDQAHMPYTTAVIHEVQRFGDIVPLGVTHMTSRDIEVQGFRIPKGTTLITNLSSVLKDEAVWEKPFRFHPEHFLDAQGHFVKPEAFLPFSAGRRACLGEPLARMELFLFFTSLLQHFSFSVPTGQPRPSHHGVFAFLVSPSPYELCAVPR

Chain of Tyrosine-protein kinase JAK2 (Homo sapiens) (O60674 whole entry, canonical isoform): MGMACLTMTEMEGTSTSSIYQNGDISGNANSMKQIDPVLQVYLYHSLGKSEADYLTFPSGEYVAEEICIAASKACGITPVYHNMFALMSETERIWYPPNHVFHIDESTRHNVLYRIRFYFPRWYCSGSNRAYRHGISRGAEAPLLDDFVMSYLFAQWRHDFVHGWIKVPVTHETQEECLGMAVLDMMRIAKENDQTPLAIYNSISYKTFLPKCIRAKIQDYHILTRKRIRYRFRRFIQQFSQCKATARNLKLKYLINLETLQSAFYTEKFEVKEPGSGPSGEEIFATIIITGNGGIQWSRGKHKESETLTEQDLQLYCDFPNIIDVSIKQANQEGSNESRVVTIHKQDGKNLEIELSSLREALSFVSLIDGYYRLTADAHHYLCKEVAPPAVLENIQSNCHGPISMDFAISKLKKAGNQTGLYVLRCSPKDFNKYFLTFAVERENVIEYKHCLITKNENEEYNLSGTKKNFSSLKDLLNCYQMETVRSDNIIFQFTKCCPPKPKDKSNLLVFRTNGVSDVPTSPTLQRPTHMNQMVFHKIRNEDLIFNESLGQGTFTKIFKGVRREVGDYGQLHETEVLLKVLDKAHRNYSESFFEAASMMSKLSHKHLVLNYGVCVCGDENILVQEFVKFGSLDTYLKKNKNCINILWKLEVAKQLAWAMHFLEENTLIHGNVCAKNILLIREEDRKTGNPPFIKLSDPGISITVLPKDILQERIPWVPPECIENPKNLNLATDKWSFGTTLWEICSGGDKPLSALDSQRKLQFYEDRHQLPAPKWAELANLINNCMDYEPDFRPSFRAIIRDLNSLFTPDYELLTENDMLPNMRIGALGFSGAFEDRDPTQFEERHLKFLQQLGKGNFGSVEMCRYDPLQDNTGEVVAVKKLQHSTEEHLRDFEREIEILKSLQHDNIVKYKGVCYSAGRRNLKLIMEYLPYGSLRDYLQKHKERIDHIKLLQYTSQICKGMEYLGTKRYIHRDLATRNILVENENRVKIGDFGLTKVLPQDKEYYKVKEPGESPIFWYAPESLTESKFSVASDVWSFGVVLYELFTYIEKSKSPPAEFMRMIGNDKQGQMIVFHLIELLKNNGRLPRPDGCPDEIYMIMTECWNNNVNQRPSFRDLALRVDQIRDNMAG
Chain of Serine/threonine-protein kinase PAK 1 (Homo sapiens) (Q13153 whole entry): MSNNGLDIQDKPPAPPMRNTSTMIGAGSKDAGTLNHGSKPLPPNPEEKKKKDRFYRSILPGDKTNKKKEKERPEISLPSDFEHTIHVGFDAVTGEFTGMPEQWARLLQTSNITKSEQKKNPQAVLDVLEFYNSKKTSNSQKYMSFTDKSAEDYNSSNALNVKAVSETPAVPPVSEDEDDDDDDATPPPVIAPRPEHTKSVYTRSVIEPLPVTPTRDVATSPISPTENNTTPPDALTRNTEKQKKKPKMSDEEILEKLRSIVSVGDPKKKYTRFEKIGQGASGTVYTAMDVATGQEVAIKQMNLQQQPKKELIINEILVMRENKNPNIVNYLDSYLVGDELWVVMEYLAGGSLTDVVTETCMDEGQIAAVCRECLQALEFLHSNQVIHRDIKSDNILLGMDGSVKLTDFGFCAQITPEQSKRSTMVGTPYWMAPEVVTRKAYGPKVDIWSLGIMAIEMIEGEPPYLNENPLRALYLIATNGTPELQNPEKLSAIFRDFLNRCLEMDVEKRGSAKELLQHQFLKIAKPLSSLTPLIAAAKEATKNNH
Chain of Epidermal growth factor receptor (Homo sapiens) (P00533 whole entry): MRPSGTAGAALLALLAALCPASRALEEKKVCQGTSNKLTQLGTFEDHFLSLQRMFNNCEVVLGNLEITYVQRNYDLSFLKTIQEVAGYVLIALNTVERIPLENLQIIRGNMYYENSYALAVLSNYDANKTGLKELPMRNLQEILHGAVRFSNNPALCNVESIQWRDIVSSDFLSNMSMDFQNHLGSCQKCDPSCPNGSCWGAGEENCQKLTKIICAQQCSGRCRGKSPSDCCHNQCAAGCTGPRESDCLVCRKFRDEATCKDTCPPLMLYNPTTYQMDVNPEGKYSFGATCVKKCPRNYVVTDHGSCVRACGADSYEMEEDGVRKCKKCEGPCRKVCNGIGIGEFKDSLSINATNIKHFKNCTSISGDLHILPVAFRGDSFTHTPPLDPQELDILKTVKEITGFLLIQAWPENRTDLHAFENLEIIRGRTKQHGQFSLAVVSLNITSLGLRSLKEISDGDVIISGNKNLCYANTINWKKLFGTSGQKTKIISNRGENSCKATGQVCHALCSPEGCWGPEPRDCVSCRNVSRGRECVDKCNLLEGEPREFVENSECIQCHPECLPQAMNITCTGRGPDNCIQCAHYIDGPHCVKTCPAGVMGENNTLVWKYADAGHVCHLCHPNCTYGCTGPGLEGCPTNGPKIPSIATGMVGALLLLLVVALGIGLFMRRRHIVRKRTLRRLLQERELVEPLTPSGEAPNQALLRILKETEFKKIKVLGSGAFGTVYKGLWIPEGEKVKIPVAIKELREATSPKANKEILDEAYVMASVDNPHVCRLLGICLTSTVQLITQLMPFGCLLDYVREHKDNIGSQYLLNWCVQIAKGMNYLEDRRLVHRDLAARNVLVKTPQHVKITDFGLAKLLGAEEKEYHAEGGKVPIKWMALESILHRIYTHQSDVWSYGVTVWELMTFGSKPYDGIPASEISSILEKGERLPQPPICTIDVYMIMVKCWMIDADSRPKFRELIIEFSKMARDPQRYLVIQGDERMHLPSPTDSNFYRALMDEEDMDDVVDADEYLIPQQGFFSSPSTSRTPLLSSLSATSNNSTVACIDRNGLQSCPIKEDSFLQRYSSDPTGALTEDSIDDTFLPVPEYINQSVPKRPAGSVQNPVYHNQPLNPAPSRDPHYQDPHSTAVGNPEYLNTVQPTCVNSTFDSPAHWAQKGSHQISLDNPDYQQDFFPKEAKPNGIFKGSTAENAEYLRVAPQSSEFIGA
Chain of Phosphatidylinositol 4,5-bisphosphate 3-kinase catalytic subunit gamma isoform (P48736 whole entry, canonical isoform): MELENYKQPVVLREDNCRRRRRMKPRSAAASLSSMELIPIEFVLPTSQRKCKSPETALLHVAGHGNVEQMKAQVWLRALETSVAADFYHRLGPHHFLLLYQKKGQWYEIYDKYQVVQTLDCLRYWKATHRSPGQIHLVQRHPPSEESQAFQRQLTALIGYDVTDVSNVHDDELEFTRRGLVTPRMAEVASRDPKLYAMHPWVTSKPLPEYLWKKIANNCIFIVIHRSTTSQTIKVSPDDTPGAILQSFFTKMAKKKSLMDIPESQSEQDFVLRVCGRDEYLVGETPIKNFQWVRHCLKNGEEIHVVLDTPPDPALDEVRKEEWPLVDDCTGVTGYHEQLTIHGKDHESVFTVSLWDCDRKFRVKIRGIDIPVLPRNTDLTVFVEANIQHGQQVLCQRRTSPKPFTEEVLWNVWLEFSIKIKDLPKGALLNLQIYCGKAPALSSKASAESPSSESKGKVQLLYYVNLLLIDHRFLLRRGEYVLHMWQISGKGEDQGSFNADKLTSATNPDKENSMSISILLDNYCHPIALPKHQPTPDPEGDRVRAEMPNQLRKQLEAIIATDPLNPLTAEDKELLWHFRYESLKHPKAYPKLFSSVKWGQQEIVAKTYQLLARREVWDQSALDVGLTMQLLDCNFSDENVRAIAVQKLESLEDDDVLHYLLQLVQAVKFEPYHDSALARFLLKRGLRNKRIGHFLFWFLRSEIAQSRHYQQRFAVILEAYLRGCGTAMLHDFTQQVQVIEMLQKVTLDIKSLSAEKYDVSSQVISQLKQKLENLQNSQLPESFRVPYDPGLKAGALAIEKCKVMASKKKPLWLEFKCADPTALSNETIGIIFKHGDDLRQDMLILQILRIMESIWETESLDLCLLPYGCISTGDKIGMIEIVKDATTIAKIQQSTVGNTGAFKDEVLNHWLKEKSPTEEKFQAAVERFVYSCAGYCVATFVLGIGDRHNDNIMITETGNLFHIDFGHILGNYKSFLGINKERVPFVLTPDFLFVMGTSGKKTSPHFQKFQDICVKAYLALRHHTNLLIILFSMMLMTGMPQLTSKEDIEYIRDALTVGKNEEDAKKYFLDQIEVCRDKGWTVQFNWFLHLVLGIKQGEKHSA
Chain of Mitogen-activated protein kinase 8 (Homo sapiens) (P45983 whole entry): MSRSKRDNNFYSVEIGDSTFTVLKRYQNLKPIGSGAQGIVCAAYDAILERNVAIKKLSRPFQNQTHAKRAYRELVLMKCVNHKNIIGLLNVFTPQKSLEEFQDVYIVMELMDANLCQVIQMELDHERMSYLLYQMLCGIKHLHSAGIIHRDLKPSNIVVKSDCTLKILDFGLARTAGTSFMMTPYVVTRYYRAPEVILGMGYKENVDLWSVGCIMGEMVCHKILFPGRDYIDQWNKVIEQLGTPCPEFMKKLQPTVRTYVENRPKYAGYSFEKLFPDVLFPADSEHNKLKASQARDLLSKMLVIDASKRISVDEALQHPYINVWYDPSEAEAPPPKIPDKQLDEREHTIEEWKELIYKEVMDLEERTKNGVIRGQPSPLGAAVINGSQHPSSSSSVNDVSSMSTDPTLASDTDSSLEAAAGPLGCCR

inhibition [1]	Ki [2]	inhibition [3]	inhibition [4]	inhibition [5]	inhibition [6]	Ratio Ki(app) (Homo sapiens)	inhibition [7]	IC50 [8]	inhibition at 10 µM (CYP2C19)	remaining at 0.5 h, 1 µM [9]	remaining at 0.5 h, 1 µM [10]	inhibition at 10 µM (CYP2C9)	inhibition at 10 µM (CYP3A4)	inhibition at 10 µM (CYP1A2)	inhibition at 10 µM (CYP2D6)	Compound
< 50%	> 500 nM	< 50%	< 50%	< 50%	< 50%	10	< 50%	–	–	–	–	–	–	–	–	O=C(NCCN1CCOCC1)c1cn2cc(-c3cccc4[nH]ncc34)nc(N3CCOCC3)c2n1
< 50%	> 500 nM	< 50%	< 50%	< 50%	< 50%	12.2	< 50%	35 nM	–	–	–	–	–	–	–	CN(C)CCCNC(=O)c1cn2cc(-c3cccc4[nH]ncc34)nc(N3CCOCC3)c2n1
< 50%	> 500 nM	< 50%	< 50%	< 50%	< 50%	6	< 50%	–	–	–	–	–	–	–	–	CNC(=O)c1cn2cc(-c3cccc4[nH]ncc34)nc(N3CCOCC3)c2n1
< 50%	> 500 nM	< 50%	< 50%	< 50%	< 50%	–	< 50%	–	< 25%	32%	48%	< 25%	< 25%	< 25%	< 25%	CS(=O)(=O)N1CCN(Cc2cn3cc(-c4cccc5[nH]ncc45)nc(N4CCOCC4)c3n2)CC1
< 50%	> 500 nM	< 50%	< 50%	< 50%	< 50%	10.8	< 50%	47 nM	–	–	–	–	–	–	–	CS(=O)(=O)N1CCN(Cc2nc3c(N4CCOCC4)nc(-c4cccc5[nH]ncc45)cn3c2Br)CC1
< 50%	> 500 nM	< 50%	< 50%	< 50%	< 50%	9.5	< 50%	194 nM	–	–	–	–	–	–	–	CS(=O)(=O)N1CCN(Cc2cn3c(C#N)c(-c4cccc5[nH]ncc45)nc(N4CCOCC4)c3n2)CC1
< 50%	> 500 nM	< 50%	< 50%	< 50%	< 50%	3.2	< 50%	145 nM	< 25%	28%	35%	< 25%	< 25%	< 25%	< 25%	CS(=O)(=O)N1CCN(Cc2cn3c(Cl)c(-c4cccc5[nH]ncc45)nc(N4CCOCC4)c3n2)CC1
< 50%	> 500 nM	< 50%	< 50%	< 50%	< 50%	21.4	< 50%	31 nM	–	–	–	–	–	–	–	COCCCNC(=O)c1cn2cc(-c3cccc4[nH]ncc34)nc(N3CCOCC3)c2n1
